Laboratory results reported in ChEMBL document CHEMBL1124425, “Alkylating partial muscarinic agonists related to oxotremorine. N-[4-[(2-haloethyl)methylamino]-2-butynyl]-5-methyl-2-pyrrolidones” (J Med Chem, 1989).

How the values were obtained:
[1] = Binding affinity of compound towards muscarinic receptor using radioligand [3H]NMS in the rat cerebral cortex; type: tissue-based
Summary of the method: (§1)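 Male Sprague-Dawley rat cerebral cortex homogenised in 50 mM phosphate buffer pH 7.4 and centrifuged at 30000g. Competition against 0.3 nM (-)-[3H]NMS with the aziridinium ions, 1 h at 0 °C, triplicates, five experiments. Nonspecific binding taken with 10 µM atropine. Two-site fit by unweighted nonlinear regression gave KH and KL, which were corrected for [3H]NMS occupancy.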

[2] = species on record: Rattus norvegicus; test: Rate constants of compound was determined at muscarinic receptor in the rat cerebral cortex; type: ADME
Summary of the method: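 Rat cortex homogenate (25 mg wet tissue/mL, 50 mM phosphate pH 7.4), preincubated 10 min at 37 °C. Precyclized haloethylamines then added at 0.1 mM to 1 nM final for 30 min. Reaction stopped with thiosulfate (1.0 mM) and atropine (0.1 mM), and tissue washed four times. Residual binding of 0.4 nM [3H]QNB measured over 1 h at 37 °C. Rate equation fitted by unweighted nonlinear regression, using initial aziridinium concentration.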

[3] = Rate constant for decay of compound was determined in 50 mM phosphate buffer (pH 7.4) at 37 degree celsius; type: ADME
Summary of the method: (§2)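 Solvolysis in 50 mM phosphate buffer pH 7.4 at 37 °C. Halide release by argentometric titration. Aziridinium ion quantified by thiosulfate reaction and iodine back-titration. k1 and k2 obtained by unweighted Gauss-Newton nonlinear fit, with half-lives following from them.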

[4] = First order rate constant of compound was determined in 50 mM phosphate buffer (pH 7.4) at 37 degree celsius; type: ADME; summary of the method: as §2
[5] = Dissociation constant of compound was determined at muscarinic receptor in the rat cerebral cortex; type: tissue-based; summary of the method: as §1
[6] = Percentage affinity of compound towards muscarinic receptor sites in the rat cerebral cortex; type: tissue-based; summary of the method: as §1
[7] = Equilibrium binding parameters of compound was determined at muscarinic receptor in the rat cerebral cortex; type: tissue-based; summary of the method: as §1
[8] = Ratio of binding constants KL to KH was determined; summary of the method: as §1
[9] = Rate constant for decay of compound was determined in 50 mM phosphate buffer (pH 7.4) at 24 degree celsius; type: ADME
Summary of the method: (§3)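 Solvolysis in 50 mM phosphate buffer pH 7.4 at 24 °C. Halide release measured by argentometric titration. Aziridinium ion was reacted with thiosulfate, and the excess was back-titrated with iodine. k1 (cyclisation) and k2 (aziridinium decay) came from an unweighted Gauss-Newton fit of kinetic models.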

[10] = First order rate constant of compound was determined in 50 mM phosphate buffer (pH 7.4) at 24 degree celsius; type: ADME; summary of the method: as §3
[11] = Acute toxicity of compound when injected intravenously in mice; type: organism-based; settings: mouse, in vivo, iv
[12] = Half life of compound was determined in 50 mM phosphate buffer (pH 7.4) at 37 degree celsius; type: ADME; summary of the method: as §2

## CC1CCC(=O)N1CC#CC[N+]1(C)CC1 (configuration not stated)
[1]
  Ki: 53 nM

## CN(CC#CCN1CCCC1=O)CCCl
[2]
  K3: 0.064 min⁻¹
[3]
  K2: 0.033 min⁻¹
[4]
  K1: 0.019 min⁻¹
[5]
  KA: 0.79 µM

## CN(CC#CCN1CCCC1=O)CCBr
[6]
  Affinity: 16.5%
[2]
  K3: 0.062 min⁻¹
[3]
  K2: 0.04 min⁻¹
[7]
  KH: 0.001 µM
  KL: 0.47 µM
[4]
  K1: 0.85 min⁻¹
[5]
  KA: 0.35 µM
[8]
  Ratio: 466

## CC1CCC(=O)N1CC#CCN(C)CCBr (configuration not stated)
[6]
  Affinity: 14.2%
[9]
  K2: 0.0096 min⁻¹
[10]
  K1: 0.18 min⁻¹
[2]
  K3: 0.096 min⁻¹
[3]
  K2: 0.06 min⁻¹
[7]
  KH: 0.001 µM
  KL: 0.071 µM
[4]
  K1: 0.89 min⁻¹
[5]
  KA: 0.035 µM
[8]
  Ratio: 71
[11]
  LD50: 81 µmol/kg

## C[N+]1(CC#CCN2CCCC2=O)CC1
[1]
  Ki: 330 nM

## CC1CCC(=O)N1CC#CCN(C)CCCl (configuration not stated)
[2]
  K3: 0.091 min⁻¹
[12]; buffer
  T1/2: 15.3 min
[12]; phosphate buffer
  half-life: 27.7 min
[3]
  K2: 0.045 min⁻¹
[4]
  K1: 0.025 min⁻¹
[5]
  KA: 0.058 µM
[11]
  LD50: 396 µmol/kg
